According to ChEMBL document CHEMBL1157589, “Antifungal 3,5-disubstituted furanones: From 5-acyloxymethyl to 5-alkylidene derivatives” (Bioorg Med Chem, 2010):
≈ marks a conversion by molar mass, not a printed value.

These compounds were tested on Candida albicans (assay: Antifungal activity against Candida albicans ATCC 90028 after 48 hrs by microdilution method). Conditions: ATCC 90028, 48 h; call rule not given here.
Format: functional
Procedure, shortened: (§1)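 Yeasts held on Sabouraud dextrose agar. MIC by NCCLS M27-A broth microdilution in RPMI 1640 with L-glutamine, buffered with 0.165 M MOPS to pH 7.0. Compounds in DMSO (≤2% final), twofold dilutions 500–0.48. Final inoculum 5 × 10³ ± 0.2 cfu mL⁻¹. Incubated at 35 °C; absorbance at 540 nm read at 24 and 48 h. MIC is 80% growth inhibition versus control; run twice in duplicate.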

| MIC80 | SMILES |
| --- | --- |
| 62.5 µM (≈ 20.2 µg/mL) | CC(=O)OC/C=C1/C=C(c2ccc(Br)cc2)C(=O)O1 |

These compounds were tested on Clavispora lusitaniae (assay: Antifungal activity against Candida lusitaniae 2446/I after 24 hrs by microdilution method). Conditions: not given.
Format: functional
Procedure, shortened: as §1

| MIC80 | SMILES |
| --- | --- |
| 62.5 µM (≈ 20.2 µg/mL) | CC(=O)OC/C=C1/C=C(c2ccc(Br)cc2)C(=O)O1 |

Each compound was assayed on Lichtheimia corymbifera (assay: Antifungal activity against Absidia corymbifera 272 after 24 hrs by microdilution method). Conditions: Lichtheimia corymbifera, 272, 24 h.
Format: functional
Procedure, shortened: (§2)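 Filamentous strains held on Sabouraud dextrose agar. NCCLS M27-A broth microdilution in RPMI 1640 with L-glutamine and 0.165 M MOPS, pH 7.0. DMSO diluent ≤2% final; twofold dilutions 500–0.48. Inoculum 5 × 10³ ± 0.2 cfu mL⁻¹ final.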

| MIC80 | SMILES |
| --- | --- |
| 31.2 µM (≈ 10.1 µg/mL) | CC(=O)OC/C=C1/C=C(c2ccc(Br)cc2)C(=O)O1 |

What follows are compounds tested on Trichophyton mentagrophytes (assay: Antifungal activity against Trichophyton mentagrophytes 445 after 72 hrs by microdilution method). Conditions: Trichophyton mentagrophytes, 445, 72 h.
Format: functional
Procedure, shortened: (§3)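 Dermatophyte held on Sabouraud dextrose agar. M27-A microdilution in MOPS-buffered (0.165 M, pH 7.0) RPMI 1640 with L-glutamine. DMSO ≤2% final; twofold dilutions 500–0.48. Inoculum 5 × 10³ ± 0.2 cfu mL⁻¹ final. Incubated at 35 °C; MIC read visually at 72 and 120 h as 80% inhibition of control growth; determined twice in duplicate.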

| MIC80 | SMILES |
| --- | --- |
| 7.81 µM (≈ 2.52 µg/mL) | CC(=O)OC/C=C1/C=C(c2ccc(Br)cc2)C(=O)O1 |

These compounds were tested on Nakaseomyces glabratus (assay: Antifungal activity against Candida glabrata 20/I after 48 hrs by microdilution method). Conditions: not given.
Format: functional
Procedure, shortened: as §1

| MIC80 | SMILES |
| --- | --- |
| 62.5 µM (≈ 20.2 µg/mL) | CC(=O)OC/C=C1/C=C(c2ccc(Br)cc2)C(=O)O1 |

These compounds were tested on Candida tropicalis (assay: Antifungal activity against Candida tropicalis 156 after 24 hrs by microdilution method). Conditions: Candida tropicalis, 156, 24 h.
Format: functional
Procedure, shortened: as §1

| MIC80 | SMILES |
| --- | --- |
| 31.2 µM (≈ 10.1 µg/mL) | CC(=O)OC/C=C1/C=C(c2ccc(Br)cc2)C(=O)O1 |

What follows are compounds tested on HeLa S3 (assay: Cytostatic activity against human HeLaS3 cells after 48 hrs by XTT assay). Conditions: Homo sapiens, HeLa S3, 48 h; read-out: IC50.

| IC50 | SMILES |
| --- | --- |
| 4.18 µM | CC(=O)OC/C=C1/C=C(c2ccc(Br)cc2)C(=O)O1 |

The compounds below were run on CCRF-CEM (assay: Cytostatic activity against human CCRF-CEM cells after 72 hrs by XTT assay). Conditions: Homo sapiens, CCRF-CEM, 72 h; read-out: IC50.
Format: functional, cell-based
Procedure, shortened: (§4)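 Leukemia cells (L1210 ATCC CCL 219, CCRF-CEM ATCC CCL 119, HL-60 ATCC CCL 240) grown in 24-well plates in RPMI 1640 with fetal calf serum. Growth assessed 72 h after drug addition. Viability measured by XTT spectrophotometric assay; potency given as IC50.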

| IC50 | SMILES |
| --- | --- |
| 4.32 µM | CC(=O)OC/C=C1/C=C(c2ccc(Br)cc2)C(=O)O1 |

Each compound was assayed on Nakaseomyces glabratus (assay: Antifungal activity against Candida glabrata 20/I after 24 hrs by microdilution method). Conditions: not given.
Format: functional
Procedure, shortened: as §1

| MIC80 | SMILES |
| --- | --- |
| 31.2 µM (≈ 10.1 µg/mL) | CC(=O)OC/C=C1/C=C(c2ccc(Br)cc2)C(=O)O1 |

The compounds below were run on Pichia kudriavzevii (assay: Antifungal activity against Candida krusei E28 after 24 hrs by microdilution method). Conditions: E28, 24 h.
Format: functional
Procedure, shortened: as §1

| MIC80 | SMILES |
| --- | --- |
| 62.5 µM (≈ 20.2 µg/mL) | CC(=O)OC/C=C1/C=C(c2ccc(Br)cc2)C(=O)O1 |

Each compound was assayed on Clavispora lusitaniae (assay: Antifungal activity against Candida lusitaniae 2446/I after 48 hrs by microdilution method). Conditions: not given.
Format: functional
Procedure, shortened: as §1

| MIC80 | SMILES |
| --- | --- |
| 125 µM (≈ 40.4 µg/mL) | CC(=O)OC/C=C1/C=C(c2ccc(Br)cc2)C(=O)O1 |

The compounds below were run on Candida albicans (assay: Antifungal activity against Candida albicans ATCC 44859 after 24 hrs by microdilution method). Conditions: ATCC 44859, 24 h.
Format: functional
Procedure, shortened: as §1

| MIC80 | SMILES |
| --- | --- |
| 7.81 µM (≈ 2.52 µg/mL) | CC(=O)OC/C=C1/C=C(c2ccc(Br)cc2)C(=O)O1 |

These compounds were tested on Pichia kudriavzevii (assay: Antifungal activity against Candida krusei ATCC 6258 after 24 hrs by microdilution method). Conditions: ATCC 6258, 24 h.
Format: functional
Procedure, shortened: as §1

| MIC80 | SMILES |
| --- | --- |
| 7.81 µM (≈ 2.52 µg/mL) | CC(=O)OC/C=C1/C=C(c2ccc(Br)cc2)C(=O)O1 |

These compounds were tested on Lichtheimia corymbifera (assay: Antifungal activity against Absidia corymbifera 272 after 48 hrs by microdilution method). Conditions: Lichtheimia corymbifera, 272, 48 h.
Format: functional
Procedure, shortened: as §2

| MIC80 | SMILES |
| --- | --- |
| 31.2 µM (≈ 10.1 µg/mL) | CC(=O)OC/C=C1/C=C(c2ccc(Br)cc2)C(=O)O1 |

What follows are compounds tested on L1210 (assay: Cytostatic activity against mouse L1210 cells after 72 hrs by XTT assay). Conditions: l1210.
Format: functional, cell-based
Procedure, shortened: as §4

| IC50 | SMILES |
| --- | --- |
| Not Active | CC(=O)OC/C=C1/C=C(c2ccc(Br)cc2)C(=O)O1 |

Each compound was assayed on Candida parapsilosis (assay: Antifungal activity against Candida parapsilosis ATCC 22019 after 48 hrs by microdilution method). Conditions: Lodderomyces parapsilosis, ATCC 22019, 48 h.
Format: functional
Procedure, shortened: as §1

| MIC80 | SMILES |
| --- | --- |
| 62.5 µM (≈ 20.2 µg/mL) | CC(=O)OC/C=C1/C=C(c2ccc(Br)cc2)C(=O)O1 |

The compounds below were run on Trichophyton mentagrophytes (assay: Antifungal activity against Trichophyton mentagrophytes 445 after 120 hrs by microdilution method). Conditions: Trichophyton mentagrophytes, 445, 120 h.
Format: functional
Procedure, shortened: as §3

| MIC80 | SMILES |
| --- | --- |
| 15.6 µM (≈ 5.05 µg/mL) | CC(=O)OC/C=C1/C=C(c2ccc(Br)cc2)C(=O)O1 |

What follows are compounds tested on Candida albicans (assay: Antifungal activity against Candida albicans ATCC 90028 after 24 hrs by microdilution method). Conditions: ATCC 90028, 24 h.
Format: functional
Procedure, shortened: as §1

| MIC80 | SMILES |
| --- | --- |
| 31.2 µM (≈ 10.1 µg/mL) | CC(=O)OC/C=C1/C=C(c2ccc(Br)cc2)C(=O)O1 |

What follows are compounds tested on HL-60 (assay: Cytostatic activity against human HL60 cells after 72 hrs by XTT assay). Conditions: hl-60.
Format: functional, cell-based
Procedure, shortened: as §4

| IC50 | SMILES |
| --- | --- |
| Not Active | CC(=O)OC/C=C1/C=C(c2ccc(Br)cc2)C(=O)O1 |

What follows are compounds tested on Aspergillus fumigatus (assay: Antifungal activity against Aspergillus fumigatus 231 after 24 hrs by microdilution method). Conditions: Aspergillus fumigatus, 231, 24 h.
Format: functional
Procedure, shortened: as §2

| MIC80 | SMILES |
| --- | --- |
| 15.6 µM (≈ 5.05 µg/mL) | CC(=O)OC/C=C1/C=C(c2ccc(Br)cc2)C(=O)O1 |

The compounds below were run on Trichosporon beigelii (assay: Antifungal activity against Trichosporon beigelii 1188 after 24 hrs by microdilution method). Conditions: Trichosporon beigelii, 1188, 24 h.
Format: functional
Procedure, shortened: as §1

| MIC80 | SMILES |
| --- | --- |
| 31.2 µM (≈ 10.1 µg/mL) | CC(=O)OC/C=C1/C=C(c2ccc(Br)cc2)C(=O)O1 |

Each compound was assayed on Pichia kudriavzevii (assay: Antifungal activity against Candida krusei ATCC 6258 after 48 hrs by microdilution method). Conditions: ATCC 6258, 48 h.
Format: functional
Procedure, shortened: as §1

| MIC80 | SMILES |
| --- | --- |
| 62.5 µM (≈ 20.2 µg/mL) | CC(=O)OC/C=C1/C=C(c2ccc(Br)cc2)C(=O)O1 |

What follows are compounds tested on Candida parapsilosis (assay: Antifungal activity against Candida parapsilosis ATCC 22019 after 24 hrs by microdilution method). Conditions: Lodderomyces parapsilosis, ATCC 22019, 24 h.
Format: functional
Procedure, shortened: as §1

| MIC80 | SMILES |
| --- | --- |
| 31.2 µM (≈ 10.1 µg/mL) | CC(=O)OC/C=C1/C=C(c2ccc(Br)cc2)C(=O)O1 |

The compounds below were run on Candida albicans (assay: Antifungal activity against Candida albicans ATCC 44859 after 48 hrs by microdilution method). Conditions: ATCC 44859, 48 h.
Format: functional
Procedure, shortened: as §1

| MIC80 | SMILES |
| --- | --- |
| 31.2 µM (≈ 10.1 µg/mL) | CC(=O)OC/C=C1/C=C(c2ccc(Br)cc2)C(=O)O1 |

These compounds were tested on Trichosporon beigelii (assay: Antifungal activity against Trichosporon beigelii 1188 after 48 hrs by microdilution method). Conditions: Trichosporon beigelii, 1188, 48 h.
Format: functional
Procedure, shortened: as §1

| MIC80 | SMILES |
| --- | --- |
| 31.2 µM (≈ 10.1 µg/mL) | CC(=O)OC/C=C1/C=C(c2ccc(Br)cc2)C(=O)O1 |

Each compound was assayed on Pichia kudriavzevii (assay: Antifungal activity against Candida krusei E28 after 48 hrs by microdilution method). Conditions: E28, 48 h.
Format: functional
Procedure, shortened: as §1

| MIC80 | SMILES |
| --- | --- |
| 62.5 µM (≈ 20.2 µg/mL) | CC(=O)OC/C=C1/C=C(c2ccc(Br)cc2)C(=O)O1 |

The compounds below were run on Aspergillus fumigatus (assay: Antifungal activity against Aspergillus fumigatus 231 after 48 hrs by microdilution method). Conditions: Aspergillus fumigatus, 231, 48 h.
Format: functional
Procedure, shortened: as §2

| MIC80 | SMILES |
| --- | --- |
| 31.2 µM (≈ 10.1 µg/mL) | CC(=O)OC/C=C1/C=C(c2ccc(Br)cc2)C(=O)O1 |

Each compound was assayed on Candida tropicalis (assay: Antifungal activity against Candida tropicalis 156 after 48 hrs by microdilution method). Conditions: Candida tropicalis, 156, 48 h.
Format: functional
Procedure, shortened: as §1

| MIC80 | SMILES |
| --- | --- |
| 125 µM (≈ 40.4 µg/mL) | CC(=O)OC/C=C1/C=C(c2ccc(Br)cc2)C(=O)O1 |
